Test [1] concerns the target T1, Serotonin 3 (5-HT3) receptor (Rattus norvegicus, UniProt P35563+Q9JJ16).
T1 sequence (P35563 whole entry): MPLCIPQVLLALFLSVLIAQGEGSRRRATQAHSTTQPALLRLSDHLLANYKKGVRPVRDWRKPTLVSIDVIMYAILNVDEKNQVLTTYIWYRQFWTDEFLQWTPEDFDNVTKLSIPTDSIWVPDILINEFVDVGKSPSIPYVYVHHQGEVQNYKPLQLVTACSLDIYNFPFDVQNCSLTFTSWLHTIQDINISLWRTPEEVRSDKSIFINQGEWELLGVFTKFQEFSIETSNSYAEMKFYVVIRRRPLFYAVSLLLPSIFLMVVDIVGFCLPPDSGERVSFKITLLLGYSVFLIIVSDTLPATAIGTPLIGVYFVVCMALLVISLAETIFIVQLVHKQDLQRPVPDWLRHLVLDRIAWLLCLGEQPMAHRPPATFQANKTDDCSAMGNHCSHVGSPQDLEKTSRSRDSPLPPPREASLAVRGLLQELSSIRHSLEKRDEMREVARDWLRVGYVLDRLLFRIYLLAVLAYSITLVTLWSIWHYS
T1 sequence (Q9JJ16 whole entry): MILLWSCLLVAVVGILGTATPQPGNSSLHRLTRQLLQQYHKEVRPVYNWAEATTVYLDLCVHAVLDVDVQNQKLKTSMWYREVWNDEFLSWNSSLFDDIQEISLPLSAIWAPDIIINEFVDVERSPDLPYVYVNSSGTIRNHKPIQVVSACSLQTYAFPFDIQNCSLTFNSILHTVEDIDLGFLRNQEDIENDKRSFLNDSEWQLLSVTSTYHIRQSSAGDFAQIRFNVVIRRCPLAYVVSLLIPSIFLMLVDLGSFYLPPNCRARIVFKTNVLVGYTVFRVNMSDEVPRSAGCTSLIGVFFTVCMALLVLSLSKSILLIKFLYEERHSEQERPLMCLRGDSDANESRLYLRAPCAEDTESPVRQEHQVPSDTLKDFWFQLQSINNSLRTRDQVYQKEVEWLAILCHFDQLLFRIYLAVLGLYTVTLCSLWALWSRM
The experiment in a line: Displacement of [3H]GR-65630 binding to 5-hydroxytryptamine 3 receptor in rat brain cortical membranes. Format: cell membranes, Membrane. In outline: (§1)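 Radioligand displacement on membrane preparations with glass-fibre filtration and liquid scintillation counting of tritium after overnight equilibration. Four to six test concentrations were used. IC50 came from log-probit linear regression. Ki = IC50/(1 + S/Kd), where S is the [3H]label concentration. Ki is the mean of at least three independent experiments run on different days with different membrane preparations.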
On the technique in general: Displacement assays read how much labelled ligand stays bound in the presence of the test substance.

The target of test [2] is T2, Voltage-gated L-type calcium channel (Rattus norvegicus, UniProt P22002+Q02485+P27732). The experiment in a line: Inhibition of [3H]nitrendipine binding to L-type calcium channel dihydropyridine site of rat brain. A digest of the protocol:
(§2)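 Radioligand displacement on tissue membrane suspensions, with 4–6 concentrations of unlabeled test drug. Bound label was collected on GF/B glass-fibre filters, equilibrated overnight in scintillant, and counted for tritium. […] Ki = IC50/(1 + S/Kd), where S is the label concentration. Each value is the mean of ≥3 independent experiments on different days with different membrane preparations.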

For test [3], the target named is Interleukin-6 receptor subunit alpha (Rattus norvegicus, UniProt P22273). The experiment in a line: The binding affinity was measured on […] receptor using [3H]- IL-6 as radioligand. In outline:
as §2

In test [4] the target is Kappa-type opioid receptor (Rattus norvegicus, UniProt P34975). The experiment in a line: The binding affinity was measured on kappa-opiate receptor using [3H]- EKC as radioligand.
Test [5] is described as follows: The binding affinity was measured on melatonin receptor using [3H]- 2-iodo-melat as radioligand.
In test [6] the target is Muscarinic acetylcholine receptor M3 (Rattus norvegicus, UniProt P08483). The test is described as follows: The binding affinity was measured on muscarine M3 receptor using [3H]- N-Me-SCOPOL as radioligand.
Test [7] has as its target Histamine H1 receptor (Rattus norvegicus, UniProt P31390). The test is described as follows: The binding affinity was measured on histamine H1 receptor using [3H]- mepyramine as radioligand.
For test [8], the target named is GABA-A receptor; anion channel. The experiment in a line: Displacement of [3H]- Diazepam from rat GABA-A benzodiazepine receptor. Format: protein-complex assay. A digest of the protocol:
as §1

Test [9] has as its target Muscarinic acetylcholine receptor M1 (Rattus norvegicus, UniProt P08482). The experiment in a line: The binding affinity was measured on muscarine M1 receptor using [3H]- pirenzepine as radioligand.
The target of test [10] is Thyrotropin-releasing hormone receptor (Rattus norvegicus, UniProt Q01717). The test is described as follows: The binding affinity was measured on TRH receptor using [3H]- MeTRH as radioligand.
Test [11] has as its target D(3) dopamine receptor (Rattus norvegicus, UniProt P19020). The test is described as follows: The binding affinity was measured on dopamine receptor D3 using [3H]- spiperone as radioligand.
In test [12] the target is GABA-A receptor; anion channel. The test is described as follows: Displacement of [3H]DH-muscimol from rat GABA-A receptor. Format: protein-complex assay. In outline: as §1
The target in test [13] is Glutamate receptor ionotropic, NMDA 2C (Rattus norvegicus, UniProt Q00961). The test is described as follows: The binding affinity was measured on NMDA receptor using [3H]- CGS-19755 as radioligand.
For test [14], the species on record is Rattus norvegicus. The test is described as follows: Dose of antagonist which inhibits the by the 2-Me-5-HT induced slowing of the heart rate by 10 beats/5 s. Format: functional. In outline: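 Von Bezold-Jarisch reflex test in unrestrained conscious rats, with the compound given orally. The bradycardia (slowing of heart rate) was induced by 2-Me-5-HT. The value is the antagonist dose that reduces this slowing by 10 beats/5 s.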

The target in test [15] is D(1A) dopamine receptor (Rattus norvegicus, UniProt P18901). The experiment in a line: The binding affinity was measured on dopamine receptor D1 using [3H]- dopamine as radioligand.
Test [16] deals with Alpha-2A adrenergic receptor (Rattus norvegicus, UniProt P22909). The test is described as follows: The binding affinity was measured on alpha-2-adrenergic receptor using [3H]- clonidine as radioligand.
The species entered for test [17] is Cavia porcellus. The test is described as follows: The pA2 is the negative logarithm of the molar concentration of an antagonist which necessitates the doubling of the agonist dose to couteract the effect of that antagonist and restore the original response was measured in guinea pig isolated ileu m test.
Test [18] is filed under the species Mus musculus. The experiment in a line: Lowest effective dose affecting behavioral parameter in at least half of the animals.
For test [19], the target named is T2, Voltage-gated L-type calcium channel. The test is described as follows: Inhibition of [3H]D-888 binding to L-type calcium channel verapamil site of rat brain. A digest of the protocol: as §2
For test [20], the target named is Histamine H3 receptor (Rattus norvegicus, UniProt Q9QYN8). The test is described as follows: The binding affinity was measured on histamine H3 receptor using [3H]- N-Me-histam as radioligand.
In test [21] the target is Cholecystokinin receptor type A (Rattus norvegicus, UniProt P30551). The experiment in a line: The binding affinity was measured on cholecystokinin type A receptor using [3H]- CCK-8 as radioligand.
Test [22] addresses Gastrin/cholecystokinin type B receptor (Rattus norvegicus, UniProt P30553). The experiment in a line: The binding affinity was measured on cholecystokinin type B receptor using [3H]- CCK-8 as radioligand.
For test [23], the target named is Sigma non-opioid intracellular receptor 1 (Rattus norvegicus, UniProt Q9R0C9). The experiment in a line: The binding affinity was measured on sigma receptor using [3H]- (+)-3-PPP as radioligand.
The target of test [24] is Delta-type opioid receptor (Rattus norvegicus, UniProt P33533). The test is described as follows: The binding affinity was measured on delta-opiate receptor using [3H]- dadle as radioligand.
Test [25] in a line: The binding affinity was measured on Na+2(BTX)brain receptor using [3H]- batrachotox as radioligand. On the set-up: species or system Rattus norvegicus.
The target of test [26] is D(2) dopamine receptor (Rattus norvegicus, UniProt P61169). The test is described as follows: The binding affinity was measured on dopamine receptor D2 using [3H]- spiperone as radioligand.
Test [27] has as its target Mu-type opioid receptor (Rattus norvegicus, UniProt P33535). The experiment in a line: The binding affinity was measured on mu-opiate receptor using [3H]- naloxone as radioligand.
The target of test [28] is Muscarinic acetylcholine receptor M2 (Rattus norvegicus, UniProt P10980). The experiment in a line: The binding affinity was measured on muscarine M2 receptor using [3H]- N-Me-SCOPOL as radioligand. In outline: as §2
The species named for test [29] is Rattus norvegicus. The test is described as follows: The pA2 is the negative logarithm of the molar concentration of an antagonist which necessitates the doubling of the agonist dose to couteract the effect of that antagonist and restore the original response was measured in rat isolated vagus nerve test. Conditions: read-out: pA2 (converted). Type of test: functional.

The nature of test [30]: The binding affinity was measured on glycine strych. ins receptor using [3H]- 5,7-diClkyn.acid as radioligand. Also on record: species or system Rattus norvegicus.
In test [31] the target is Adrenergic receptor beta (Rattus norvegicus, UniProt P18090+P10608+P26255). The experiment in a line: The binding affinity was measured on beta-1,2-adrenergic receptor using [3H]- DHA as radioligand. Format: protein assay.
A short description of test [32]: The binding affinity was measured on substance P as radioligand. On the set-up: species or system Rattus norvegicus.

Results on 13 compounds are retold here after ChEMBL document CHEMBL1127031, “Development of high-affinity 5-HT3 receptor antagonists. Structure-affinity relationships of novel 1,7-annelated indole derivatives” (J Med Chem, 1993).

Muscarinic acetylcholine receptor M3, sequence (P08483 whole entry): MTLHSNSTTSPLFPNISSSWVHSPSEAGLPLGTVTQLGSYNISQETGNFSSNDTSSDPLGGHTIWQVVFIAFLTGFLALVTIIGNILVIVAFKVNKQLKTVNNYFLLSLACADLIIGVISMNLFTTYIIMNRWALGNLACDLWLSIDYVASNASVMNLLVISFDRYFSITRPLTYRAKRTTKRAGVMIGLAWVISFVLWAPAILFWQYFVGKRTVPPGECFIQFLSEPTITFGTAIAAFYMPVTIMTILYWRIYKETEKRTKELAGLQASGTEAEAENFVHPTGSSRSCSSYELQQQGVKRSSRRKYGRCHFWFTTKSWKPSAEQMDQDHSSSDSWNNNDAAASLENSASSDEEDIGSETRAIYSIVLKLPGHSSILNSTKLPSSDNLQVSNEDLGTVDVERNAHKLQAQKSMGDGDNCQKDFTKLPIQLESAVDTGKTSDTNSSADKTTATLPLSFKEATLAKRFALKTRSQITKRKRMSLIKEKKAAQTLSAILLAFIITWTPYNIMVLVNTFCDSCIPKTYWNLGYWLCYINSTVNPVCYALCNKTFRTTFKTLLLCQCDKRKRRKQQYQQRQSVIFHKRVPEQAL
Sigma non-opioid intracellular receptor 1, sequence (Q9R0C9 whole entry): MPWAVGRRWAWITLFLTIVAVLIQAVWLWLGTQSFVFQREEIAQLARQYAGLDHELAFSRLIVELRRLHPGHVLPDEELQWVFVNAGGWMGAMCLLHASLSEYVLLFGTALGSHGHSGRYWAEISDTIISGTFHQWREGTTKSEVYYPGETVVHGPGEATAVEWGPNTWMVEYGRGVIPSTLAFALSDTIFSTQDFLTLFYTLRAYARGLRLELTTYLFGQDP
Alpha-2A adrenergic receptor, sequence (P22909 whole entry): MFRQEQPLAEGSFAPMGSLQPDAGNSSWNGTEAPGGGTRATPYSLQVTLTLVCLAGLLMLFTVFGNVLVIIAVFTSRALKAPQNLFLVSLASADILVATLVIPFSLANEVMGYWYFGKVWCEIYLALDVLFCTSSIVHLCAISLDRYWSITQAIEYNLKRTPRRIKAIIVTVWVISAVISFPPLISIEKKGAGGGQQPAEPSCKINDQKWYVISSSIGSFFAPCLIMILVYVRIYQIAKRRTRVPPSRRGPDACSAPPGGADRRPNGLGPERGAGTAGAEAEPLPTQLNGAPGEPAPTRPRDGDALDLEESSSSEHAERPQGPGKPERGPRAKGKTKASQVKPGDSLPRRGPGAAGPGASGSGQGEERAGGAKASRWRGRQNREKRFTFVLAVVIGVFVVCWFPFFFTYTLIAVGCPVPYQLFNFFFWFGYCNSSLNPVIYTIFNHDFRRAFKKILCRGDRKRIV
D(2) dopamine receptor, sequence (P61169 whole entry): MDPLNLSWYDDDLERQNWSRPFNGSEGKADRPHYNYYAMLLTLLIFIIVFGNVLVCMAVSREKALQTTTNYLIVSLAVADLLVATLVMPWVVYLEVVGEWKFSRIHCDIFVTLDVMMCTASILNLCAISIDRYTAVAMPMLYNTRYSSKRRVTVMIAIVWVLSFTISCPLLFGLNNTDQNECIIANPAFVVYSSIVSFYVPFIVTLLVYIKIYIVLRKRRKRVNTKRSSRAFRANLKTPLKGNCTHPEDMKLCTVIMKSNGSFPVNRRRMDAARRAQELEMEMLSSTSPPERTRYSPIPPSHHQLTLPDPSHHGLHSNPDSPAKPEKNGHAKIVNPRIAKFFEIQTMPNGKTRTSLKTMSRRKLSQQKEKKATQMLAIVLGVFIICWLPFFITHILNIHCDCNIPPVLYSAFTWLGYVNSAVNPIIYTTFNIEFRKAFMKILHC
D(1A) dopamine receptor, sequence (P18901 whole entry): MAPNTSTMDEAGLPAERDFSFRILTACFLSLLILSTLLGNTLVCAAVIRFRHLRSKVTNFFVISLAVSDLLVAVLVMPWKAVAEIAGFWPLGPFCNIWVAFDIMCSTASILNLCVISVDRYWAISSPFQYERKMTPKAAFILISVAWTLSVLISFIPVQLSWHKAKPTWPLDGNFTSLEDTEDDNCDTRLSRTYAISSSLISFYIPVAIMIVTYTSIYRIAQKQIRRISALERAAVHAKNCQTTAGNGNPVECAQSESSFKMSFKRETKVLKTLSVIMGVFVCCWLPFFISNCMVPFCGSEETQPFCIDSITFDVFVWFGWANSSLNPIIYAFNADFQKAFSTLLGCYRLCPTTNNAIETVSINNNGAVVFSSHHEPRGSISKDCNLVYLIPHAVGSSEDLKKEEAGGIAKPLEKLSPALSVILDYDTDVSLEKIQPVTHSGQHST
Glutamate receptor ionotropic, NMDA 2C, sequence (Q00961 whole entry): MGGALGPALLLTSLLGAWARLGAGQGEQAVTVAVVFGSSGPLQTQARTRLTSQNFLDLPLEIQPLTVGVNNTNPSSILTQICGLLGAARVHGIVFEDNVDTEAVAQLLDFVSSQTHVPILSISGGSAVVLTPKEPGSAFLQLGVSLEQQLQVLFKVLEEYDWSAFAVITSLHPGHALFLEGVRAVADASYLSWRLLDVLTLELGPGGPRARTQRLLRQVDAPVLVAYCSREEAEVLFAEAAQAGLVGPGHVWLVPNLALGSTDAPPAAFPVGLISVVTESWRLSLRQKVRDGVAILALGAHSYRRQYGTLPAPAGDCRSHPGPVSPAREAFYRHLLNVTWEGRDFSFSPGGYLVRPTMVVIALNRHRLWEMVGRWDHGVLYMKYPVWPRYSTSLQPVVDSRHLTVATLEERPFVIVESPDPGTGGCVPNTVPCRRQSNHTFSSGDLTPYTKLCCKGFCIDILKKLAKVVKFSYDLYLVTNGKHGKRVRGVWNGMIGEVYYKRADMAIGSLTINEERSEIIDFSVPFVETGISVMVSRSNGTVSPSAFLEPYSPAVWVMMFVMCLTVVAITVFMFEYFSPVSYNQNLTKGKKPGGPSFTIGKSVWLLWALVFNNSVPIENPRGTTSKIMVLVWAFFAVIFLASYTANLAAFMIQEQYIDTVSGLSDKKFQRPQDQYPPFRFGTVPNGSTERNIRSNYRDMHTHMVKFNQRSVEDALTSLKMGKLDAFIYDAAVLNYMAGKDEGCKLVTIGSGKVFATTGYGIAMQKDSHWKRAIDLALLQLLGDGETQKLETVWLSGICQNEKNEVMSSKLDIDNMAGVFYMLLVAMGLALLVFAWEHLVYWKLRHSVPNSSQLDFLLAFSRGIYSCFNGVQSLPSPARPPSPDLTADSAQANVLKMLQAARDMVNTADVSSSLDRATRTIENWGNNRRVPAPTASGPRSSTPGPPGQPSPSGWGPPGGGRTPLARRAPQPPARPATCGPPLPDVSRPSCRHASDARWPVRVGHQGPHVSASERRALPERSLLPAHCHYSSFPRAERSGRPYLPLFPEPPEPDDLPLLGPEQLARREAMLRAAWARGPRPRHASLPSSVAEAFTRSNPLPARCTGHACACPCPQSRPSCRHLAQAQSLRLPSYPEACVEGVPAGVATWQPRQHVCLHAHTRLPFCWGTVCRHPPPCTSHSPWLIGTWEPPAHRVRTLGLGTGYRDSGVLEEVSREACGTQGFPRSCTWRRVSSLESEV
Kappa-type opioid receptor, sequence (P34975 whole entry): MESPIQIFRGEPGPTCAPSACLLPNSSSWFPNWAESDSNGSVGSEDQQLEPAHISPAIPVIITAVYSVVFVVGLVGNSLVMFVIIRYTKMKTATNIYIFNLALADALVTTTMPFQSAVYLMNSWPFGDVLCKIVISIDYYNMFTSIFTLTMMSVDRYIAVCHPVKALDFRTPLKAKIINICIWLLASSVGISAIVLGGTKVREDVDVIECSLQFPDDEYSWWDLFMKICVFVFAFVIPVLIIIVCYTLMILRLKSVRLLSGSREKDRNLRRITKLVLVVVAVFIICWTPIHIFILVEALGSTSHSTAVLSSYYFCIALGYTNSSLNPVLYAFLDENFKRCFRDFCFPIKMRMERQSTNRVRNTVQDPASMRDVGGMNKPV
Mu-type opioid receptor, sequence (P33535 whole entry): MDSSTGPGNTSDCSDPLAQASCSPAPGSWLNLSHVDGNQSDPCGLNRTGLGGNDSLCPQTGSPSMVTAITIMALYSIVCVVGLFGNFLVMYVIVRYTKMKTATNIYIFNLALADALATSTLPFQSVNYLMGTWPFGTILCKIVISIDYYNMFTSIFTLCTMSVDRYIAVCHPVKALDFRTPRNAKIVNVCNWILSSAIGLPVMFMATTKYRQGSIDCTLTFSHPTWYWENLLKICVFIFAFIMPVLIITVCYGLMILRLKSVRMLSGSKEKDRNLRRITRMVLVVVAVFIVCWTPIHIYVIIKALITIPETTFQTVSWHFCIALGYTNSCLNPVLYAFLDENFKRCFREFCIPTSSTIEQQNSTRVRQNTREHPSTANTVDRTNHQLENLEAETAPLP
Muscarinic acetylcholine receptor M1, sequence (P08482 whole entry): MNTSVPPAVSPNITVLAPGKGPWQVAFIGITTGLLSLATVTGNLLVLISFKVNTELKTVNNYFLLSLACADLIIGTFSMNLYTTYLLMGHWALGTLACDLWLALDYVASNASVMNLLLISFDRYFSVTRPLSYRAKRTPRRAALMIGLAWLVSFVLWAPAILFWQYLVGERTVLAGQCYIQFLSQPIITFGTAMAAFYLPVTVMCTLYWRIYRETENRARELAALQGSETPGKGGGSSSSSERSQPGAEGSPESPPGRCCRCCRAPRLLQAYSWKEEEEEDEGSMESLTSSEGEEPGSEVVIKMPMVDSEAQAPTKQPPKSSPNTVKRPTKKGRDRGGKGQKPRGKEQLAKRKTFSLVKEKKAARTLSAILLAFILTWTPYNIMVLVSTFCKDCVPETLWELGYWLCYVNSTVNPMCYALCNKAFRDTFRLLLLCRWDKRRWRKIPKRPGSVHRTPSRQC

For the compound `Cc1[nH]cnc1CCC(=O)c1cn(C)c2ccccc12`, the Ki (as a rule, the dissociation constant of the complex between target and ligand, obtained from inhibition or displacement) in test [1] was 0.28 nM.
In turn, `Cc1nc[nH]c1CCC(=O)c1cn2c3c(cccc13)SCC2` returned an inhibitory constant (Ki) in test [1] of 0.19 nM.
For the compound `Cc1[nH]cnc1CCC(=O)c1cn2c3c(cccc13)CCC2`, in test [1], the affinity, expressed as Ki, was 0.075 nM.
On the same count and under the same terms, with `Cc1[nH]cnc1CCC(=O)c1cn2c3c(cccc13)CCCC2` the figure was 0.33 nM; with `Cc1nccn1CC1CCc2c(c3cccc4c3n2CCO4)C1=O` (racemic), 1.3 nM.
Still for that read-out and setting: with `Cc1nccn1CC1CCc2c(c3cccc4c3n2CCCCC4)C1=O` (racemic) the figure was 1.1 nM; with `Cc1nccn1CC1CCc2c(c3cccc4c3n2CCS4)C1=O` (racemic), 0.77 nM; with `Cc1nccn1CC1CCc2c(c3cccc4c3n2CCCC4)C1=O` (racemic), 0.75 nM.
In turn, `Cc1nccn1CC1CCc2c(c3cccc4c3n2CC4)C1=O` (racemic) displayed a Ki in [1] of 0.23 nM.
As for `Cc1nccn1CC1CCc2c(c3cccc4c3n2CCCC4)C1=O` (single isomer, unassigned; (+)), affinity in test [1] was put at a Ki of 0.93 nM.
The compound `Cc1nccn1CC1CCc2c(c3cccc4c3n2CCCC4)C1=O` (single isomer, unassigned; (-)) gave a Ki in test [1] of 0.64 nM.
For `Cc1nccn1C[C@H]1CCc2c(c3cccc4c3n2CCC4)C1=O` [CILANSETRON], the Ki in test [2] is above 10 µM; in test [3] it was above 10 µM; in test [4], above 10 µM; in test [5], above 10 µM; in test [6], above 10 µM; in [7], 6.5 µM. Also, the Ki in test [8] was above 10 µM; in test [9] it was 0.91 µM; in test [10] it was above 10 µM; in test [11], above 10 µM; in [12], above 10 µM; in test [13], above 10 µM. The Ki in test [15] was above 10 µM; in [16], above 10 µM; in test [19], 5.4 µM; in [20], above 10 µM; in test [21] it was above 10 µM; in test [22], above 10 µM. Besides, the Ki was 0.34 µM in test [23]; above 10 µM in test [24]; above 10 µM in test [25]; above 10 µM in [26]; 8.5 µM in [27]; above 10 µM in test [28]. The Ki in test [30], in test [31] and in [32] was above 10 µM each time. The ED10 in [14] was 0.026 mg/kg. In addition, the results for the Kb in test [17] and in test [29] were 0.0158 µM and 0.000115 µM, respectively. This compound also came in with an LED in [18] of 30 mg/kg.
For `Cc1nccn1CC1CCc2c(c3ccccc3n2C)C1=O` (stereo not drawn) [ONDANSETRON], the Ki in [2], in [3], in [4], in [5], in test [6] and in [7] was above 10 µM in each case. In addition, the Ki in test [8] is above 10 µM; in test [9], 5.1 µM; in [10], above 10 µM; in [11], above 10 µM; in test [12] it was above 10 µM; in [13] it was above 10 µM. Also, the Ki in test [15], in [16], in test [19], in [20], in test [21] and in [22] was above 10 µM each time. Also, the inhibition constant Ki in test [23] is 0.68 µM; in [24], above 10 µM; in [25], above 10 µM; in test [26] it was above 10 µM; in test [27] it was 2.9 µM; in [28], above 10 µM. The Ki in test [30], in test [31] and in test [32] was above 10 µM throughout. In addition, the ED10 in test [14] was determined as 0.165 mg/kg. Besides, the Kb in test [17] is 0.158 µM; in [29] it was 0.00102 µM. For the same compound, in test [18], the LED was 3 mg/kg.
